We go through two molecules from ChEMBL document CHEMBL2346664, “Synthesis, characterization and in vitro anticancer evaluation of novel 1,2,4-triazolin-3-one derivatives” (2013).

Common to all, as to assay type: functional
In one experiment the test system is UO-31. Briefly: Growth inhibition of human UO31 cells assessed as cell growth at 10 '-7 M after 48 hrs by sulforhodamine B assay. The following applies: UO-31, 48 h, read-out: Activity.
The subject of the next experiment is IGROV-1. Briefly: Growth inhibition of human IGROV1 cells assessed as growth inhibition at 10 uM after 48 hrs by sulforhodamine B assay. As to conditions: IGROV-1, 48 h, read-out: GI. (The SRB assay estimates cell density from bound dye.)
For another experiment, the system named is ACHN. The experiment in a line: Growth inhibition of human ACHN cells assessed as cell growth at 10 '-7 M after 48 hrs by sulforhodamine B assay. As to conditions: read-out: Activity. In short, it runs like this:
(§1)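 Percent growth at each of the five concentrations of the 48 h continuous-exposure NCI SRB screen. Drug stocks were in DMSO at 400× the top final concentration and diluted in medium with gentamicin. Growth was calculated as [(Ti-Tz)/(C-Tz)]×100 when Ti ≥ Tz, or [(Ti-Tz)/Tz]×100 when Ti < Tz. Tz plates were fixed at drug addition; untreated wells served as control. Absorbance was read at 515 nm.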

The subject of a further experiment is HOP-92. The experiment in a line: Growth inhibition of human HOP92 cells assessed as cell growth at 10 '-7 M after 48 hrs by sulforhodamine B assay. As to conditions: HOP-92, 48 h, read-out: Activity.
A further experiment deals with A498. Briefly: Growth inhibition of human A498 cells assessed as cell growth at 10 '-8 M after 48 hrs by sulforhodamine B assay. As to conditions: A498, 48 h, read-out: Activity. An outline of the steps: as §1
The subject of another experiment is HL-60(TB). Briefly: Growth inhibition of human HL-60(TB) cells assessed as cell growth at 10 '-7 M after 48 hrs by sulforhodamine B assay. As to conditions: HL-60, 48 h, read-out: Activity. In short, it runs like this: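 Five-dose NCI protocol with final concentrations of 0.01–100 µM and drug diluted from a DMSO stock (400× the top concentration) in medium with gentamicin. Cells were pre-incubated 24 h, then exposed 48 h at 37 °C. Suspension cells were fixed with 16% final TCA, SRB-stained and read at 515 nm. Percentage growth at each level was [(Ti−Tz)/(C−Tz)]×100, or [(Ti−Tz)/Tz]×100 when Ti < Tz.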

Another experiment deals with HCT-15. The experiment in a line: Growth inhibition of human HCT15 cells assessed as cell growth at 10 '-8 M after 48 hrs by sulforhodamine B assay. As to conditions: HCT-15, 48 h, read-out: Activity.
The test system of experiment [1] is SK-MEL-5. Briefly: Growth inhibition of human SK-MEL-5 cells assessed as cell growth at 10 '-7 M after 48 hrs by sulforhodamine B assay. The following applies: SK-MEL-5, 48 h, read-out: Activity.
The subject of experiment [2] is COLO 205. Briefly: Growth inhibition of human COLO205 cells assessed as cell growth at 10 '-4 M after 48 hrs by sulforhodamine B assay. The following applies: COLO 205, 48 h, read-out: Activity. In short, it runs like this: (§2)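 In the same five-dose SRB screen (48 h, 37 °C, 5% CO2), percentage growth was computed at each concentration from time-zero (Tz), control (C) and treated (Ti) absorbances. The formula was [(Ti−Tz)/(C−Tz)]×100 when Ti ≥ Tz, or [(Ti−Tz)/Tz]×100 when Ti < Tz.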

The subject of the next experiment is NCI-H23. The experiment in a line: Growth inhibition of human NCI-H23 cells after 48 hrs by sulforhodamine B assay. As to conditions: NCI-H23, 48 h. In short, it runs like this: (§3)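 NCI 60-cell-line five-dose screen. Cells were plated at 5,000–40,000/well by doubling time and grown 24 h at 37 °C, 5% CO2. Time-zero plates were TCA-fixed. Drug from DMSO stock was tested at 0.01, 0.1, 1, 10 and 100 µM final for 48 h continuous exposure. Read-out was SRB at 515 nm. GI50 is the concentration giving 50% reduction in net protein increase versus untreated control.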

Experiment [3] in a line: Growth inhibition of human HCC2998 cells after 48 hrs by sulforhodamine B assay. As to conditions: HCC 2998, 48 h. An outline of the steps: as §3
Another experiment concerns MCF7. Briefly: Growth inhibition of human MCF7 cells assessed as cell growth at 10 '-5 M after 48 hrs by sulforhodamine B assay. The following applies: MCF7, 48 h, read-out: Activity.
In experiment [4] the test system is COLO 205. Briefly: Growth inhibition of human COLO205 cells assessed as cell growth at 10 '-5 M after 48 hrs by sulforhodamine B assay. The following applies: COLO 205, 48 h, read-out: Activity. An outline of the steps:
as §2

Experiment [5] relates to MDA-MB-435. Briefly: Growth inhibition of human MDA-MB-435 cells assessed as cell growth at 10 '-5 M after 48 hrs by sulforhodamine B assay. As to conditions: MDA-MB-435, 48 h, read-out: Activity.
The subject of another experiment is MDA-MB-231. The experiment in a line: Growth inhibition of human MDA-MB-231 cells assessed as cell growth at 10 '-4 M after 48 hrs by sulforhodamine B assay. The following applies: MDA-MB-231, 48 h, read-out: Activity.
The next experiment has as its system RPMI-8226. Briefly: Growth inhibition of human RPMI8226 cells after 48 hrs by sulforhodamine B assay. As to conditions: RPMI-8226, 48 h.
Experiment [6] has as its system BT-549. Briefly: Growth inhibition of human BT549 cells after 48 hrs by sulforhodamine B assay. The following applies: BT-549, 48 h. An outline of the steps: (§4)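 NCI 60-cell-line five-dose screen at 0.01, 0.1, 1, 10 and 100 µM final. Cells were plated at 5,000–40,000/well and grown 24 h at 37 °C, 5% CO2, then exposed to drug continuously for 48 h. Adherent cells were fixed with cold TCA (10% final) and stained with SRB; absorbance read at 515 nm. GI50 is the concentration where [(Ti-Tz)/(C-Tz)]×100 = 50, with Tz plates fixed at drug addition.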

The test system of the next experiment is M14. The experiment in a line: Growth inhibition of human M14 cells assessed as cell growth at 10 '-6 M after 48 hrs by sulforhodamine B assay. As to conditions: M14, 48 h, read-out: Activity.
Experiment [7] deals with MDA-MB-435. Briefly: Growth inhibition of human MDA-MB-435 cells assessed as cell growth at 10 '-8 M after 48 hrs by sulforhodamine B assay. The following applies: MDA-MB-435, 48 h, read-out: Activity.
Experiment [8] has as its system BT-549. Briefly: Growth inhibition of human BT549 cells assessed as cell growth at 10 '-8 M after 48 hrs by sulforhodamine B assay. The following applies: BT-549, 48 h, read-out: Activity. In short, it runs like this:
as §1

Experiment [9] has as its system SK-MEL-5. Briefly: Growth inhibition of human SK-MEL-5 cells assessed as cell growth at 10 '-4 M after 48 hrs by sulforhodamine B assay. The following applies: SK-MEL-5, 48 h, read-out: Activity.
Experiment [10] is described as follows: Growth inhibition of human Hs 578T cells after 48 hrs by sulforhodamine B assay. In short, it runs like this:
as §3

A short description of experiment [11]: Growth inhibition of human NCI-ADR-RES cells assessed as cell growth at 10 '-7 M after 48 hrs by sulforhodamine B assay. As to conditions: read-out: Activity.
In another experiment the test system is HOP-62. The experiment in a line: Growth inhibition of human HOP62 cells assessed as cell growth at 10 '-5 M after 48 hrs by sulforhodamine B assay. As to conditions: HOP-62, 48 h, read-out: Activity.
In the next experiment the test system is 786-0. Briefly: Growth inhibition of human 786-0 cells after 48 hrs by sulforhodamine B assay. As to conditions: 786-0, 48 h. An outline of the steps:
as §4

[12] abbreviates: read-out: LD50 (the source's name).

Consider `Cc1cc(=O)oc2cc(OCCn3c(C)nn(-c4ccc(Cl)cc4)c3=O)ccc12`, for which the growth at 0.1 µM in the experiment with UO-31 was found to be 83%; in the experiment on ACHN, 106%; in the experiment with HOP-92, 83%; in the experiment with HL-60(TB), 104%; with SK-MEL-5 [1], 92%; in experiment [11] it was 96%. The inhibition of growth at 10 µM with IGROV-1 amounted to 40.3%. In addition, the growth at 0.01 µM with A498 worked out at 81%; in the experiment on HCT-15, 98%; in the experiment with MDA-MB-435 [7], 99%; with BT-549 [8] it was 105%. The figures for the growth at 100 µM in the experiment with COLO 205 [2], with MDA-MB-231 and with SK-MEL-5 [9] were -38%, 11% and 4%, respectively. The GI50 (usually the concentration giving 50% growth inhibition) stood at 2830 nM in the experiment with NCI-H23; 3590 nM in experiment [3]; 1100 nM with RPMI-8226; 1650 nM in the experiment with BT-549 [6]; 2820 nM in experiment [10]. For the same molecule, the TGI in the experiment on NCI-H23 was over 1000 nM; in experiment [3], over 1000 nM; in the experiment with RPMI-8226, over 1000 nM; in the experiment with BT-549 [6], 9940 nM; in experiment [10], over 1000 nM. In addition, the CC50 (in the experiment on NCI-H23 (setting [12]); in experiment [3] (setting [12]); in the experiment on RPMI-8226 (setting [12]); in the experiment on BT-549 [6] (setting [12]); in experiment [10] (setting [12])) was over 1000 nM each time. Moreover, the growth at 10 µM is 14% with MCF7, -14% in the experiment on COLO 205 [4], -27% in the experiment on MDA-MB-435 [5] and 8% in the experiment on HOP-62. Also, in the experiment with M14, the growth at 1 µM came out at 67%.
In the experiment with 786-0, `Cc1nn(-c2ccc(Cl)cc2)c(=O)n1CCN1CCOCC1` showed a GI50 of 5750 nM. For the same molecule, the CC50 in the experiment on 786-0 (read-out: pLC50 (the source's name) (converted)) was over 100000 nM. Besides, the TGI with 786-0 (read-out: pTGI) is over 100000 nM.
